Bioassay records from PubChem BioAssay.
Most compounds without a hit are left out; they make up all but 3.7% or so of the library.
KCNK9 inh: human KCNK9 channel inhibition. Q9NPC2. HEK293 KCNK9, FluxOR thallium flux fluorescence; active compounds read low. B-score at 10 µM. actives 1.2% (n = 310,000). AID 488922;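 active = ratio B-score over 3 SD below the library mean, with starting fluorescence within 5 SD of its mean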;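 also: negative B-score means less thallium flux so channel inhibition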
KCNK3 inh: human KCNK3 channel inhibition, primary screen. actives 0.84% (n = 340,000). B-score at 10 µM. CHO-KCNK3 thallium flux, FluxOR fluorescence; active compounds read low;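 active = B-score under library mean minus 4 SD, starting fluorescence ratio at most library mean plus 5 SD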;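 also: more negative B-score means stronger inhibition of thallium flux through KCNK3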
hERG protect: hERG (human) protection from proarrhythmic block; Q12809; CHO-hERG, FluxOR thallium flux, dofetilide IC70 present; activation (rescue from dofetilide block), less the hit threshold, % at 10 µM; actives 0.51% (n = 310,000); AID 1511;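 active = activation above the mean of controls blocked by dofetilide plus 5 SD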;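 also: thallium influx through hERG after potassium depolarization seen as dye fluorescence rise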
Target sequence (Q12809 whole entry, looked up): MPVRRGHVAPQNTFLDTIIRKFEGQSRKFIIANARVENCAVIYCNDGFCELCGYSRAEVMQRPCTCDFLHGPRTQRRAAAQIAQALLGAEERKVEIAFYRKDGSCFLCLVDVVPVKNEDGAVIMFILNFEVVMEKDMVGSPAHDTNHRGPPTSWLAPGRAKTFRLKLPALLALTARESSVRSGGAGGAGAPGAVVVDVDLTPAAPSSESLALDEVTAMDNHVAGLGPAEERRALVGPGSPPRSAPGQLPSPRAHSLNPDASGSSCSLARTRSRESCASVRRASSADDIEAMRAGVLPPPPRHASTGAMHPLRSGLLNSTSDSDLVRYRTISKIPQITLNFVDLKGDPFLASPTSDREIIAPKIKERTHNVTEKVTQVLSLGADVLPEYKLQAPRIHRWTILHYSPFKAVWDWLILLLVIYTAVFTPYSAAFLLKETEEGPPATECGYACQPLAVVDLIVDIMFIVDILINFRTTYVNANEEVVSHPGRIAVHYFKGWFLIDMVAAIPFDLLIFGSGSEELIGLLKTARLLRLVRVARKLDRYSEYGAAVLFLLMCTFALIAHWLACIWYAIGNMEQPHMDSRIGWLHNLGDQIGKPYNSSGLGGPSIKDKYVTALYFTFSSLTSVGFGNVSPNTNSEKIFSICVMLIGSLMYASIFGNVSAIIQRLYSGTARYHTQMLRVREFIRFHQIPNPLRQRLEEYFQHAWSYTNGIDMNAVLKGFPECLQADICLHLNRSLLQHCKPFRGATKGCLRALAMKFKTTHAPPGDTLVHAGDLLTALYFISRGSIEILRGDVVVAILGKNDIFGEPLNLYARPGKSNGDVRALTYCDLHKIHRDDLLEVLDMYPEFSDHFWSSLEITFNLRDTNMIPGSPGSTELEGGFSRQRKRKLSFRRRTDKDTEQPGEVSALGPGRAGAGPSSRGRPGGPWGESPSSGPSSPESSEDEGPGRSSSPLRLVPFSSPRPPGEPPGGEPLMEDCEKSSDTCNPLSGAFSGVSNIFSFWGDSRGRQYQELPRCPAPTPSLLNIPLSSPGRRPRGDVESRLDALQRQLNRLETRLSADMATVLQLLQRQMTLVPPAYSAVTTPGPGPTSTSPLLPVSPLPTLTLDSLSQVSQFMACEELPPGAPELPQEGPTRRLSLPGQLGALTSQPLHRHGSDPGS
KCNQ1 block: human KCNQ1 channel inhibition | actives 1.3% (n = 310,000) | AID 2642 | B-score at 10 µM | CHO-K1 KCNQ1, FluxOR thallium flux fluorescence; active compounds read high;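 active = compounds whose thallium flux B-score, printed positive for inhibition, exceeds three library SD while starting fluorescence stays within three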;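 also: channel opened by potassium depolarization with thallium stimulus after 20 min compound exposure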
KCNQ1 pot: potentiates or activates the human KCNQ1 potassium channel | P51787 | CHO-K1 KCNQ1, thallium flux FluxOR fluorescence; active compounds read high | B-score at 10 µM | actives 0.35% (n = 310,000);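 active = fluorescence ratio B-score, a plate-corrected score, at least three library SD, with initial intensity B-score within 5 SD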
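assay system = CHO-K1 cells stably expressing KCNQ1 | medium = assay buffer, equal DMSO in all wells | timing = 37 °C overnight plating, 90-min dark dye load, 20-min compound pretreatment | measured by = kinetic FluxOR thallium fluorescence, 10-s 1-Hz baseline, 110-s post-stimulus read | measure = fluorescence change relative to baseline, converted to B score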
Kir21 inh: inhibitors of mouse Kir2.1 inward-rectifier potassium channel; P35561; HEK293-Kir2.1, FluxOR thallium flux fluorescence; active compounds read low; B-score at 10 µM; actives 0.85% (n = 310,000); AID 1672;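 active = fluorescence ratio B-score at or below minus 3 SD of library scores, with starting-brightness B-score within 2 SD, cut at about -4.2 in these data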;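 also: channel flux triggered by added potassium and thallium sulfate stimulus; B-score of peak minus minimum fluorescence over baseline after thallium stimulus; more negative B-score means stronger Kir2.1 block with less thallium influx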
KCNK9 block conf: human KCNK9 inhibitor confirmation | shares compounds with KCNK9 inh | HEK293 KCNK9 cells, FluxOR thallium flux fluorescence | inhibition, % at 10 µM | actives 43% (n = 4,900) | AID 492992;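 active = thallium signal inhibited by more than 5 SD of the compound-free buffer control wells, on both duplicate plates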;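 also: 0% = assay buffer control wells without compound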
Kir21 sel: selectivity of KCNK9 modulators against mouse Kir2.1; actives 4% (n = 4,900); AID 492993; Kir2.1 cells, FluxOR thallium flux fluorescence; shares compounds with KCNK9 inh; inhibition, % at 10 µM;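 active = thallium signal drop more than 5 SD beyond the mean of the no-compound control wells, seen in both duplicate plates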;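 also: signal is fluorescence rise after thallium addition divided by baseline fluorescence; plate controls were assay buffer only for no effect and full block by chlorpromazine control for full effect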
KCNK9 uninduced: non-induced cell nonspecific activity of KCNK9 modulators; non-induced KCNK9-HEK293, FluxOR thallium flux; actives 40% (n = 4,900); AID 492997; shares compounds with KCNK9 inh; inhibition, % at 10 µM;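 active = thallium signal drop beyond 5 SD of the untreated control mean, on both duplicate plates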;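 also: plate controls were buffer only IC0 wells for no effect and SID17386958 at its maximal inhibitory level for full effect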
* = called active by the depositor; i = inactive; . = no result given.

SMILES	KCNK9 inh	KCNK3 inh	hERG protect	KCNQ1 block	KCNQ1 pot	Kir21 inh	KCNK9 block conf	Kir21 sel	KCNK9 uninduced
Cc1ccc(NC(=O)CSc2ccccc2NC(=O)c2ccccc2Cl)cc1Cl	-9.73*	i	-8.8	i	i	0.16	55.5%*	i	i
COc1ccc2c(c1)c(CC(=O)OC(C)C(=O)N(C)C)c(C)n2C(=O)c1ccc(Cl)cc1 (stereo not drawn)	i	i	-11.8	i	i	0.57	i	i	i
CCOC(=O)CC1C(=O)NCCN1c1nc2ccc(C)cn2c(=O)c1/C=C1\SC(=S)N(CC(C)C)C1=O (stereo not drawn)	-9.87*	i	-18.9	8*	i	-4.21	45.5%*	43.0%*	61.5%*
CCCCn1cc(C(=O)c2cc(Br)ccc2O)cc(C#N)c1=O	i	i	-11.5	i	i	0	.	.	.
Cc1ccc(-c2nn(-c3ccccc3)cc2/C=C2\SC(=S)N(CC(=O)O)C2=O)cc1	i	i	-11.2	i	i	-0.5	.	.	.
Cc1ccc(CSc2nnc(C(F)(F)F)n2Cc2ccc(F)cc2)cc1	-9.61*	i	-8.4	i	i	-1.17	29.0%*	i	39.0%*
COCCCNC(=O)c1cc(C)nn1-c1ccccc1	i	i	-8.6	i	i	0.17	.	.	.
COc1ccc(NC(=O)CCc2nc(-c3ccccc3F)no2)cc1	i	i	-3.0	i	i	0	.	.	.
Cc1cc(C)cc(NC(=O)CSc2nc3ccccc3nc2N2CCCC2)c1	i	i	-9.6	i	i	0.85	.	.	.
COc1ccc(-c2noc(CCC(=O)NCCCN3CCN(c4ccc(F)cc4)CC3)n2)cc1	i	i	-11.5	i	i	0.9	.	.	.
CSc1ncccc1C(=O)N1CCN(S(=O)(=O)c2ccc(C)cc2)CC1	i	i	-3.0	i	i	0.77	.	.	.
CC(=O)Nc1cccc2ccc(O)cc12	.	i	.	.	.	.	.	.	.
C[C@H]1CN([C@@H](C)CO)C(=O)c2cc(NC(=O)c3ccncc3)ccc2O[C@H]1CN(C)Cc1ccc(C(=O)O)cc1	.	i	.	.	.	.	.	.	.
CCN1C[C@@H]2[C@@H]3C(=O)N(Cc4ccccc4)C(=O)[C@@H]3[C@](Cc3ccccc3)(C1=O)N2C(=O)c1ccc(C(F)(F)F)cc1	.	i	.	.	.	.	.	.	.
CCOC(=O)C1CCN(CCCSc2ccc(C)cc2)CC1	i	i	-6.2	i	i	1.03	i	i	i
CCOC(=O)C1CCCN(CC(O)COCc2ccccc2OC)C1 (stereo not drawn)	i	i	-4.5	i	i	-2.02	i	i	i
O=C(Cc1c(Cl)cccc1Cl)OCC(=O)N1CCc2ccccc2C1	i	i	-12.1	i	i	0.34	i	i	i
COc1ccc(OC)c(S(=O)(=O)NCC(c2cccs2)N2CCc3ccccc3C2)c1 (stereo not drawn)	-9.09*	i	-7.7	i	i	-1.19	i	i	i
O=[N+]([O-])c1cccnc1N1CCCCC1	i	i	-9.0	i	i	0.9	.	.	.
O=C(O)COc1c(-c2ccco2)oc2ccccc2c1=O	i	i	-6.8	i	i	-0.27	.	.	.
CC(C)Cn1nc(C(=O)Nc2cccc(C(=O)NC3CC3)c2)c2ccccc2c1=O	.	i	.	.	.	.	.	.	.
N#Cc1ccsc1NC(=O)CN(Cc1ccccc1)Cc1ccccc1	-16.9*	i	-7.2	6*	i	-4.84*	68.0%*	i	59.0%*
CCc1ccc(CN2CCCC(C(=O)Nc3ccccc3-c3ccc(OC)cc3)C2)o1 (stereo not drawn)	-8.73*	i	-11.7	i	i	-5.92*	i	i	28.0%*
O=C(CC1C(=O)NCCN1Cc1ccccc1C(F)(F)F)NCCn1cccn1 (stereo not drawn)	i	i	-10.0	i	i	-0.03	.	.	.
CC1CN=C(c2ccccc2)O1 (stereo not drawn)	.	i	.	.	.	.	.	.	.
SMILES	KCNK9 inh	KCNK3 inh	hERG protect	KCNQ1 block	KCNQ1 pot	Kir21 inh	KCNK9 block conf	Kir21 sel	KCNK9 uninduced
c1ccc2c(c1)OCC(c1csc3ncnc(N4CCCCC4)c13)O2 (stereo not drawn)	-13.2*	i	-7.7	i	i	-0.16	44.5%*	i	32.5%*
Cc1ccc(NC(=S)NC(=O)c2ccc(Br)o2)c(C)c1	i	i	0.2	i	i	-1.55	.	.	.
O=C(NC(=S)N1CCN(c2ccc(Cl)cc2[N+](=O)[O-])CC1)c1ccco1	i	i	-3.4	i	i	-0.05	.	.	.
CCC1Oc2ccc(C)cc2N(CC(=O)N(Cc2ccc(C)o2)C2CCCC2)C1=O (stereo not drawn)	i	i	-17.6	i	i	-2.54	i	i	34.5%*
CCc1ccc(C(=O)N2CCC(c3nc4ccccc4s3)CC2)cc1	i	i	-12.7	i	i	-1.05	i	i	i
CSc1ccccc1OCc1cc(C(=O)N2CCc3c(Cl)cccc3C2)no1	i	i	-12.4	i	i	0.07	i	i	i
O=C(NCc1ccco1)C1Cc2ccccc2CN1S(=O)(=O)c1ccccc1F (stereo not drawn)	.	i	.	.	.	.	.	.	.
O=C(CC(Nc1ccc(F)cc1)c1ccccc1)c1ccccc1 (stereo not drawn)	-11.3*	i	-8.8	i	i	-0.99	i	i	i
CCOc1ccc(C(=O)NCC(=O)Nc2ncccc2C)cc1OCC	i	i	-5.5	i	i	0.01	51.0%*	i	i
CCOc1ccccc1N/C=C(\C#N)c1nc2ccccc2n1C	-10.9*	i	-5.1	i	i	0.55	i	i	i
CCOC(=O)c1c(NC(=O)CSc2nc3ccccc3s2)sc(C)c1C	i	i	-10.9	i	i	1.58	i	i	i
CN(CC1CCCN(CCc2cccc(C(F)(F)F)c2)C1)C(=O)c1cc2ccccc2o1 (stereo not drawn)	i	i	-20.9	i	i	-3.31	i	i	i
Cc1ccc2nc(NNC(=O)c3ccc(S(=O)(=O)N4CCc5ccccc5C4)cc3)sc2c1	i	i	-3.6	7*	i	1.01	i	i	i
CCCN1C(=O)/C(=C/c2c(N3CCNC(=O)C3CC(=O)OCC)nc3c(C)cccn3c2=O)SC1=S (stereo not drawn)	i	i	-39.3	i	i	-3.26	.	.	.
CCOC(=O)C1CCCN(Cc2cc(=O)oc3cc(C)c(C)cc23)C1 (stereo not drawn)	i	i	-18.6	i	i	-2.67	i	i	i
